LEDGF integ inh: blockers of LEDGF/p75-dependent integrase strand transfer – biochemical, TR-FRET, high throughput, primary screen. AID 743269, 2014. TR-FRET IN-LEDGF/p75 DNA integration, Eu/Cy5. actives 0.64% (n = 370,000). inhibition, % at 3.7 µM. HIV-1 integrase (with human LEDGF/p75);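 active means inhibition above the screen-wide mean plus 3 SD, cut at about 13% in these data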;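 further: signal is the Cy5 over europium emission ratio at 671 and 618 nm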
UHRF1 binding: UHRF1 methylated DNA binding inhibitors, primary screen, counter-screen for MBD2 inhibitor project, biochemical, TR-FRET, human UHRF1, single concentration; actives 0.75% (n = 370,000); E3 ubiquitin-protein ligase UHRF1 (Homo sapiens), Q96T88; inhibition, % at 4.4 µM; UHRF1 binding to methylated oligo;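 further: UHRF1 SRA domain binding a hemimethylated CpG hairpin DNA probe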
TDP2 inh: human TDP2 enzyme inhibitors, primary screen, biochemical, epi absorbance, recombinant enzyme; inhibition, % at 12.8 µM; Tyrosyl-DNA phosphodiesterase 2 (Homo sapiens), O95551; T5PNP hydrolysis, p-nitrophenol absorbance 415 nm; actives 0.34% (n = 370,000);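 active means inhibition above the mean of all tested compounds plus 3 SD, set per campaign, cut at about 25% in these data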
Target sequence (O95551 whole entry, looked up): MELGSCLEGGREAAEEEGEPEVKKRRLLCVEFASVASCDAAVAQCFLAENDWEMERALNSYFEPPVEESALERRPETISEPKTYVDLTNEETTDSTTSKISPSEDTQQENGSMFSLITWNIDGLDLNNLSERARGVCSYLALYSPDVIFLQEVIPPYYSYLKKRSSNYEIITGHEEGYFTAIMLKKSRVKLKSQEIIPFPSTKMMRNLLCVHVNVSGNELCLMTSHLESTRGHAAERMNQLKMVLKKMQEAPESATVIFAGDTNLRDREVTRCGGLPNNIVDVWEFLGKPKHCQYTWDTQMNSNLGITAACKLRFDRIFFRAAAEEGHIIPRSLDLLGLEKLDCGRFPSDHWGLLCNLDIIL
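System – recombinant human TDP2 · Amount – 120 nM TDP2 per well · Buffer or medium – Mg2+-containing Tris-HCl buffer, pH 7.5 · Reagent – T5PNP substrate, 5 mM · Dosing – 12.8 µM single point, 1% DMSO · Incubation – 2 h at 37 °C · Measured by – epi absorbance · Read-out basis – percent inhibition · Benchmarks – high control without enzyme, low control DMSO plus TDP2 · Repeats – singlicate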
MBD2 DNA inh: inhibitors of MBD2 binding to methylated DNA, primary screen, biochemical, TR-FRET, DNA-binding domain, human; MBD2 binding to methylated oligonucleotide; actives 0.31% (n = 370,000); AID 686964, 2013; inhibition, % at 4.4 µM; in the data active means inhibition above about 13%
UHRF1 DNA bind: UHRF1 methylated DNA binding inhibitors, counter-screen for MBD2 inhibitor project, biochemical, TR-FRET, human UHRF1; inhibition, % at 4.4 µM; actives 25% (n = 1,000); AID 720530, 2013; UHRF1 binding to methylated oligonucleotide; shares compounds with MBD2 DNA inh;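 further: UHRF1 SRA domain binding a labeled hemimethylated CpG hairpin DNA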
MBD2 DBD conf: inhibitors of MBD2 binding to methylated DNA, confirmation, biochemical, TR-FRET, DNA-binding domain, human; shares compounds with MBD2 DNA inh; TR-FRET MBD2-DBD binding to methylated oligonucleotide; inhibition, % at 4.4 µM; actives 26% (n = 1,000); in the data active means inhibition above about 14%
Large screens that a line does not name were inactive (follow-up assays come after a bar, where shown). Rows were chosen to be rich in hits. Some 1.6% of all compounds tested hit in one or more screens of this group. Unless noted, no stated cut-off is given here; in the data, active means inhibition above about 21%; inactive means the rest.

CC(=O)Nc1ccc2nc(C)n(Cc3ccc(Cl)cc3)c(=O)c2c1	UHRF1 binding 23, MBD2 DNA inh 15 | UHRF1 DNA bind inactive | MBD2 DBD conf inactive
COc1ccc2c(CCN3C(=O)c4ccccc4C3=O)c(-c3c(CCN4C(=O)c5ccccc5C4=O)c4ccccc4n3C(=O)OC(C)(C)C)[nH]c2c1	none
CCOC(=O)c1c(C)n(C)c2ccc(OC)c([N+](=O)[O-])c12	UHRF1 binding 29, MBD2 DNA inh 13 | UHRF1 DNA bind inactive | MBD2 DBD conf inactive
C=CCN1C(C(=O)OC)CN(Cc2cn(Cc3ccc(OC)cc3)nn2)CCS1(=O)=O (stereo not drawn)	none
COc1cc(NC(=O)C2CCCO2)c(OC)cc1NC(=O)c1ccccc1 (stereo not drawn)	MBD2 DNA inh 19 | UHRF1 DNA bind inactive | MBD2 DBD conf inactive
COc1cc2c(cc1OC)CC(C(=O)NCc1ccccc1)NC2 (stereo not drawn)	MBD2 DNA inh 16.9 | UHRF1 DNA bind inactive | MBD2 DBD conf inactive
COc1cc(NCc2ccccc2)c2ncn(C(C)C)c2c1	none
Cc1cc(=O)n(-c2ccc(C(=O)O)cc2)[nH]1	none
COc1cccc2nc3c(C(=O)NCCN(C)C)cccc3cc12	MBD2 DNA inh 19 | UHRF1 DNA bind inactive | MBD2 DBD conf 30
Cc1nn2c(-c3ccc(Cl)cc3)nnc2s1	MBD2 DNA inh 14.4 | UHRF1 DNA bind inactive | MBD2 DBD conf inactive
C/C=C/C=[N+](\[O-])C(C)/C(=N/O)c1ccc(F)cc1 (stereo not drawn)	MBD2 DNA inh 14 | UHRF1 DNA bind inactive | MBD2 DBD conf inactive
CCOC(=O)N1CCN(C(=O)C[C@H]2C(=O)N(Cc3ccc(OC)cc3)C3=CCCC[C@@]32C(=O)OCC)CC1	none
CCOC(=O)[C@]12CCCCC/C=C\1N(Cc1ccc(OC)cc1)C(=O)[C@H]2CC(=O)NCc1cccc2ccccc12	none
CCOC(=O)c1ccc(NC(=O)NC2CCN(CC(=O)NCc3ccc4c(c3)OCO4)CC2)cc1	MBD2 DNA inh 19 | UHRF1 DNA bind inactive | MBD2 DBD conf inactive
CC(C)NC(=O)C(=O)NCC(c1ccc2c(c1)OCO2)N1CCOCC1 (stereo not drawn)	UHRF1 binding 28.4, MBD2 DNA inh 14.3 | UHRF1 DNA bind inactive | MBD2 DBD conf inactive
COC1(NC(=O)c2ccccc2)C(C)=CC(=O)C=C1C	none
COc1cc(/C=C/C(=O)OCC(=O)NC(=O)NC(C)C)ccc1OCC#N	none
Cc1cc(N2CCN(S(C)(=O)=O)C[C@H]2C)ccc1N1CCN(Cc2ccccc2)[C@H](C)C1	none
Cc1cc(NC(=O)c2ccc3c(c2)OCO3)no1	none
CC1=C2N=C(N)N(Cc3ccccc3)C(Cc3ccccc3)C2n2c(=O)n(-c3ccccc3)c(=O)n2C1 (stereo not drawn)	none
CN(C)c1ccc(-c2nn3c(-c4ccc(Cl)cc4)nnc3s2)cc1	none
COc1ccc(NC(=O)N(C)C[C@@H]2OCc3cn(nn3)CCCC(=O)N([C@H](C)CO)C[C@H]2C)cc1	MBD2 DNA inh 16.9 | UHRF1 DNA bind inactive | MBD2 DBD conf inactive
N#C/C(=C\C=C\c1ccccc1[N+](=O)[O-])C(=O)NCc1ccccc1	none
CCC(=O)Nc1ccc(C(=O)COC(=O)c2nc3nccc(C)n3n2)cc1	UHRF1 binding 55, MBD2 DNA inh 34 | UHRF1 DNA bind 31 | MBD2 DBD conf 30
Cc1cc(C)c(C#N)c(N2CCCC2)n1	none
CCCCC(=O)Nc1ccc(N2CCN(c3ccc(F)cc3)CC2)cc1	MBD2 DNA inh 34 | UHRF1 DNA bind inactive | MBD2 DBD conf inactive

Source: PubChem BioAssay (The Scripps Research Institute Molecular Screening Center)
